Results taken from PubChem BioAssay.
Calls of active or inactive are those of the source. Unless noted, no stated cut-off is given here; in the data, active means inhibition above about 30%; inactive means the rest. Peptide text beside a SMILES is read from it. * marks the point of attachment. Boc = CC(C)(C)OC(=O)*

How the values were obtained:
[1] = reducers of endogenous Her2 protein level, primary screen, SKBR3 breast tumor cells, AlphaScreen, ATP viability (AID 461;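 active means Her2 level under about 52% in both replicate screens, with viability over 70% of control, limit read from the data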;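 on Her2 level: lower value means less Her2 protein in the cells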;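 on viability: percent of carrier control wells set as 100% viability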); conditions: 18-24 h, measured here: SKBR3 viability, ATP luminescence, at 10 µM
[2] = target: Receptor tyrosine-protein kinase erbB-2 (Homo sapiens) (UniProt P04626); experiment: as above; conditions: 18-24 h, at 10 µM, stronger effect = lower value
Chain of Receptor tyrosine-protein kinase erbB-2 (Homo sapiens) (P04626 whole entry, looked up): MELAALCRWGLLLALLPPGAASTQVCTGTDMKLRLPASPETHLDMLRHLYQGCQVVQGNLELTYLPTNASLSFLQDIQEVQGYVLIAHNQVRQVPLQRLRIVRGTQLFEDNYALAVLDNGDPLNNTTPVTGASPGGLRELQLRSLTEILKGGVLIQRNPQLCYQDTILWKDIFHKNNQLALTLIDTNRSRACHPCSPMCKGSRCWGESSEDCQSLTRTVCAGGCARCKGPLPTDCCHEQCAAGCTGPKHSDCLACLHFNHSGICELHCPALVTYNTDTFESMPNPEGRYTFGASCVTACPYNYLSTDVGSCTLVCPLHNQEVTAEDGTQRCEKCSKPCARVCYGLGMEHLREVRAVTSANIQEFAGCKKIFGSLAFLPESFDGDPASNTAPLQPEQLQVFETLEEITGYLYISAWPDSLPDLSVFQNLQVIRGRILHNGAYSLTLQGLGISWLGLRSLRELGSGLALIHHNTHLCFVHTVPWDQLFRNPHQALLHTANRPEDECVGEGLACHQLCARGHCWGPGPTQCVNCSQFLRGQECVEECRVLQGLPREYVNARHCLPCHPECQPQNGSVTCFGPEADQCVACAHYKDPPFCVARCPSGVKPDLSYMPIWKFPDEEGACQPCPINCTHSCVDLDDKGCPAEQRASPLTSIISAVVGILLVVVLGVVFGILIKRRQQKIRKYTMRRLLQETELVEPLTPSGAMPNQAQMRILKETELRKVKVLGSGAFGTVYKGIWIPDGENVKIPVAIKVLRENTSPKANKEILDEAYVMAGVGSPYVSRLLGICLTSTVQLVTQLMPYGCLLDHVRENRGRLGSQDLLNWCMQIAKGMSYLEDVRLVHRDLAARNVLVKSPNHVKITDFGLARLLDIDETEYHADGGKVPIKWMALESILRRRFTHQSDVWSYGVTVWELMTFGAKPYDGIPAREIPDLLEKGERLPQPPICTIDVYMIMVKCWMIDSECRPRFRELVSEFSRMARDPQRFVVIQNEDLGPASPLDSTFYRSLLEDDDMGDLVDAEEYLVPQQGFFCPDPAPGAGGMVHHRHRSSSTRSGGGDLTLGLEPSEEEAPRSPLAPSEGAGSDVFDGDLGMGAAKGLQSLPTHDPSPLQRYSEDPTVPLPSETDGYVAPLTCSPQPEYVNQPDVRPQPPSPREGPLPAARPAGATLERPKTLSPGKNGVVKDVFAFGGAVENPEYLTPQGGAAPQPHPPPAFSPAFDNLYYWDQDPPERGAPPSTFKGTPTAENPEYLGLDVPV

[3] = SK-BR-3 cell growth inhibitors, pilot screen, 24 h, human (AID 572;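 active means viability at or below 10% of carrier control in both of two separate runs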;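 further: compound exposure lasted between 18 and 24 h rather than exactly 24 h; 100% = carrier-treated control wells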); conditions: SK-BR-3 viability, CellTiter-Glo luminescence, at 10 µM, stronger effect = lower value
[4] = HUVEC growth inhibition – cell-based, human, primary screen (AID 575;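 active means viability at or below 30% in both replicate assays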;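 further: 100% = median of untreated cell wells with 0.1% DMSO on each plate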); conditions: HUVEC proliferation, CellTiter-Glo luminescence, 72 h; at 10 µM; stronger effect = lower value
Procedure, shortened: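 material = primary HUVEC, no more than 12 passages | input = 1250 cells per well | controls = vehicle and MePR control wells | measured by = CTG luminescence | times = 72 h compound incubation | format = collagen-coated 384-well format | read-out = % viability vs DMSO wells | doses = single 10 µM dose, 0.1% DMSO, from 5x medium stock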

[5] = growth inhibitors of H69AR lung tumor, primary screen, human, duplicate replicates (AID 580;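 active means viability at or under a set limit in both replicates, limit being median viability minus 3 SD, cut at about 48% in these data, passing the limit was not always enough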;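 further: 100% = mean luminescence of untreated wells and 0% = no signal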); conditions: H69AR lung tumor cells viability, ATP luminescence, 72 h; at 10 µM; stronger effect = lower value
[6] = reversal of MRP1-mediated doxorubicin resistance, pilot screen, H69AR cells, doxorubicin co-treatment (AID 601;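 active means viability loss from added drug above about 55%, and viability with drug at most 40%, in both replicates, limit read from the data, passing the limit was not always enough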); conditions: CellTiter-Glo, 72 h, at 10 µM; for differential viability (reversal): stronger effect = higher value
[7] = 384-well plate pilot, post-Golgi transport modulator project, inhibition of yeast transport mutant growth (AID 636; in the data active means inhibition above about 31%); conditions: absorbance 615 nm, about 18 h, stronger effect = higher value
[8] = growth suppression of yeast trafficking mutant, preliminary HTS, modulators of trafficking downstream of Golgi apparatus project, 1536-format plate, OD 615 nm (AID 637); conditions: yeast transport mutant growth, absorbance 615 nm, 18 h; stronger effect = higher value
[9] = H69AR cells + 2 uM doxorubicin, measured here: viability with 2 uM doxorubicin, stronger effect = lower value
[10] = H69AR cells, compound alone cytotoxicity

SMILES	viability [1] [%]	Her2 level [2]	viability [3]	viability [4]	viability [5]	differential viability (reversal) ([6]; H69AR cells + 2 uM doxorubicin)	viability [6, 9] [%]	viability [6, 10] [%]	inhibition [7]	inhibition [8]
O=C(CCCCCN1C(=O)CCC1=O)NCc1ccccc1	103	73% (inactive)	103% (inactive)	100% (inactive)	98.2% (inactive)	13.5% (inactive)	84.7	98.2	-7.97% (inactive)	4.13% (inactive)
Cc1cc(C)nc(NC(=O)c2ccc(OC(C)C)cc2)n1	102	90% (inactive)	102% (inactive)	95.8% (inactive)	104% (inactive)	14.3% (inactive)	90.2	104	-6.03% (inactive)	-4.13% (inactive)
CCn1c(C)c(CCC(=O)O)c(=O)n2nc(-c3ccccc3OC)cc12	91	104% (inactive)	91% (inactive)	100% (inactive)	87.4% (inactive)	-1.22% (inactive)	88.6	87.4	-0.14% (inactive)	23.6% (inactive)
CC(NC(=O)OC(C)(C)C)C(=O)N1CCCC1C(=O)NC(Cc1ccccc1)C(N)=O (stereo not drawn) (Boc-Ala-Pro-Phe-NH2; configuration not given here)	105	94% (inactive)	105% (inactive)	95.6% (inactive)	101% (inactive)	4.26% (inactive)	97.1	101	-1.73% (inactive)	4.68% (inactive)
C/C(=N\O)C(=O)NCc1ccccn1	102	134% (inactive)	102% (inactive)	85.3% (inactive)	92.2% (inactive)	-4.16% (inactive)	96.4	92.2	4.61% (inactive)	11.2% (inactive)
CCCCn1c(SCC(=O)Nc2ccc(OC)cc2)nc2ccc(N3CCOCC3)cc2c1=O	94.5	86% (inactive)	94.5% (inactive)	72.4% (inactive)	89.6% (inactive)	0.605% (inactive)	89	89.6	-2.8% (inactive)	0.16% (inactive)
CCCOc1cccc(-c2nnc(N)s2)c1	102	121% (inactive)	102% (inactive)	87.4% (inactive)	100% (inactive)	21.6% (inactive)	78.5	100	-4.8% (inactive)	-5.56% (inactive)
N#Cc1c(-c2ccccc2)nc(SCc2nc(N)nc(N3CCCCC3)n2)[nH]c1=O	90.5	86.5% (inactive)	90.5% (inactive)	81.5% (inactive)	99.9% (inactive)	-2.35% (inactive)	102	99.9	-6% (inactive)	5.08% (inactive)
CC(C)=CC(=O)Nc1ccc(Br)cc1	77.5	104% (inactive)	77.5% (inactive)	107% (inactive)	98.2% (inactive)	6.66% (inactive)	91.5	98.2	1.45% (inactive)	-9.35% (inactive)
COc1ccc(C2C(=O)N(C3CCCCC3)CC(=O)N2Cc2ccco2)cc1 (stereo not given)	110	91.5% (inactive)	110% (inactive)	95.9% (inactive)	97.7% (inactive)	18.2% (inactive)	79.5	97.7	-6.67% (inactive)	1.45% (inactive)
CCCCP(=O)(CCCC)c1ccccc1C(=O)O	110	104% (inactive)	110% (inactive)	90% (inactive)	107% (inactive)	12.9% (inactive)	94.2	107	1.82% (inactive)	-2.46% (inactive)
COc1cccc(NC(=O)Nc2cccs2)c1	93	79% (inactive)	93% (inactive)	75% (inactive)	79.5% (inactive)	1.41% (inactive)	78.1	79.5	-6.53% (inactive)	-2.3% (inactive)
CCOC(=O)CSc1nc2cc(C(=O)NCc3ccco3)ccc2c(=O)n1-c1ccc(F)cc1	86.5	105% (inactive)	86.5% (inactive)	71.4% (inactive)	87.5% (inactive)	12% (inactive)	75.6	87.5	-0.93% (inactive)	12.8% (inactive)
COCCCNC(=O)C1CCCN(C(=O)Nc2ccc(OC)cc2)C1 (stereo not given)	98	89% (inactive)	98% (inactive)	100% (inactive)	90.4% (inactive)	6.8% (inactive)	83.6	90.4	-7.03% (inactive)	1.83% (inactive)
Cc1cc(Nc2ccccc2N2CCOCC2)n2ncnc2n1	94.5	96% (inactive)	94.5% (inactive)	88% (inactive)	97.1% (inactive)	-0.715% (inactive)	97.8	97.1	-2.43% (inactive)	4.6% (inactive)
CC(=O)NC(Cc1ccccc1)C(=O)NC1CCN(C(=O)c2cnccn2)CC1 (stereo not given)	122	88% (inactive)	122% (inactive)	104% (inactive)	96.2% (inactive)	1.21% (inactive)	95	96.2	-4.86% (inactive)	8.52% (inactive)
Cc1ccc(-c2csc3nnc(SCC(=O)NCc4ccco4)n23)cc1	88.5	84.5% (inactive)	88.5% (inactive)	85.6% (inactive)	84.2% (inactive)	0.64% (inactive)	83.6	84.2	-6.27% (inactive)	-4.19% (inactive)
Cc1ccc2c(Cl)cc(Cl)c(OCc3c(C)noc3C)c2n1	102	99.5% (inactive)	102% (inactive)	84.7% (inactive)	84.9% (inactive)	-0.21% (inactive)	85.1	84.9	6.08% (inactive)	13.3% (inactive)
CN(C)C(=O)Cn1c(SCC(=O)NC2CCCCC2)nc2ccccc21	72	76% (inactive)	72% (inactive)	101% (inactive)	102% (inactive)	14.8% (inactive)	87.5	102	-6.08% (inactive)	0.16% (inactive)
O=C1NC(Nc2ccccn2)(C(F)(F)F)C(=O)N1c1ccc(F)cc1 (stereo not given)	102	89% (inactive)	102% (inactive)	107% (inactive)	103% (inactive)	-0.015% (inactive)	103	103	-5.47% (inactive)	1.64% (inactive)
COC(=O)Cn1cnc2c(nnn2-c2ccc(C)cc2)c1=O	86	108% (inactive)	86% (inactive)	112% (inactive)	94.7% (inactive)	7% (inactive)	87.7	94.7	-6.62% (inactive)	-2.17% (inactive)
Cn1cnnc1SCC(=O)NCc1cccc(C(F)(F)F)c1	88	97.5% (inactive)	88% (inactive)	102% (inactive)	94.3% (inactive)	0.52% (inactive)	93.8	94.3	-5.53% (inactive)	-1.43% (inactive)
CS(=O)(=O)N(CC(=O)Nc1ccc2c(c1)OCCO2)Cc1ccccc1	93.5	92% (inactive)	93.5% (inactive)	107% (inactive)	99.5% (inactive)	12.3% (inactive)	87.2	99.5	-4.93% (inactive)	-0.79% (inactive)
COc1ccc(CCn2c(-c3ccco3)nc3nc4ccccc4nc32)cc1	108	110% (inactive)	108% (inactive)	62.8% (inactive)	25.6% (active)	-29.9% (inactive)	55.4	25.6	-1.62% (inactive)	1.31% (inactive)
Cc1nc(NS(=O)(=O)c2ccccc2)sc1NC(=O)OC(C)C	97	106% (inactive)	97% (inactive)	90.3% (inactive)	99.9% (inactive)	1.17% (inactive)	98.7	99.9	-3.29% (inactive)	-12.5% (inactive)
CCOC(=O)C1CCN(C(=O)CSc2n[nH]c(=O)[nH]c2=O)CC1	109	90% (inactive)	109% (inactive)	94.6% (inactive)	102% (inactive)	5.61% (inactive)	96.7	102	-8.51% (inactive)	3.67% (inactive)
CS(=O)(=O)N(Cc1nc2sc3c(c2c(=O)[nH]1)CCCC3)C1CCCCC1	91	112% (inactive)	91% (inactive)	77.9% (inactive)	84% (inactive)	1.24% (inactive)	82.7	84	-4.8% (inactive)	-0.49% (inactive)
COC(=O)c1cc(Br)c(=O)n(-c2ccc(OC)cc2)c1	96.5	93.5% (inactive)	96.5% (inactive)	100% (inactive)	94.5% (inactive)	7.62% (inactive)	86.8	94.5	-2.8% (inactive)	0.65% (inactive)
